Assay outcomes: PubChem, Johns Hopkins Ion Channel Center
RGS4 pot: RGS4 potentiators or activators, primary screen, cell-based, HEK293 M3R inducible RGS4, calcium flux; 310,000 compounds, 0.92% hits; B-score at 10 µM; carbachol calcium flux Fluo4; active compounds read low; AID 463111, 2010;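 active means B-score of the integrated calcium signal more than 4 SD below the library mean, with starting fluorescence not abnormally high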;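 further: negative B-score means reduced calcium response which marks RGS4 activation or potentiation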
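Also added: carbachol at ECmax as muscarinic agonist stimulus; Assay system: HEK293 cells with stable M3R and inducible RGS4; Timing: overnight RGS4 induction, 30 min dye load 37 °C, 20 min compound RT; Measured by: Fluo4-AM (2 µM) calcium-flux fluorescence, kinetic read.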
RGS4 inh: RGS4 inhibitors, primary screen, cell-based, HEK293 M3R inducible RGS4, calcium flux | B-score at 10 µM | 310,000 compounds, 0.45% hits | Fluo-4 calcium flux; active compounds read high; triggered by carbachol at its EC20;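 active means B-score, a plate-corrected calcium signal, over three deviations above library mean, with baseline fluorescence within five deviations of library mean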;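 further: RGS4 expression induced by doxycycline in cells with stable M3 receptor; B-score is computed from the integrated fluorescence ratio over baseline after carbachol; higher B-score means a larger calcium signal and so more RGS4 inhibition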
Target sequence (P49798 whole entry, looked up): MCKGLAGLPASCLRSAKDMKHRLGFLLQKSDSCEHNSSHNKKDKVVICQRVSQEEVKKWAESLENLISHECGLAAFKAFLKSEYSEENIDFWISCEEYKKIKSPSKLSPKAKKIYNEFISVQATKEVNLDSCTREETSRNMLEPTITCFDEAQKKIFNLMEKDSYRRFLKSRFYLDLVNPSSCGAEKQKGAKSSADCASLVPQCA
MrgX1 agonist: agonists of human MrgX1 receptor, primary screen, HEK293 cells, Fluo-4 calcium flux. Mas-related G-protein coupled receptor member X1 (Homo sapiens), Q96LB2. Fluo-4 calcium fluorescence, agonist mode; active compounds read high. 310,000 compounds, 0.44% hits. B-score at 10 µM. AID 588627, 2011;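 active means calcium response B-score plate-corrected fluorescence ratio at least 3 library SD, with starting fluorescence B-score inside 5 SD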
Target sequence (Q96LB2 whole entry, looked up): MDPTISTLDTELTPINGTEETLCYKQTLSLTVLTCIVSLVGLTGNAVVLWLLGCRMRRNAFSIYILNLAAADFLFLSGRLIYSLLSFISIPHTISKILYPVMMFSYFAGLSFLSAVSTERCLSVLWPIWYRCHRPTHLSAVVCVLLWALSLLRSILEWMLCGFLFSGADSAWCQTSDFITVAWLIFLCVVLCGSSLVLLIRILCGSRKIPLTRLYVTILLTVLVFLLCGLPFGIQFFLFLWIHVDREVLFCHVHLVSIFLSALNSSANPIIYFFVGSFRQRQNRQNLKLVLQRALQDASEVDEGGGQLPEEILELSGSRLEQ
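Material: HEK293 cells stably expressing human MrgX1 receptor | Quantity: 15,000 cells per well | Times: Cells plated overnight, dye loaded 0.5 h 37 °C, 0.5 h room temperature | Measured by: Kinetic Fluo-4 NW fluorescence of intracellular calcium | Control set: Positive and negative controls per plate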
MrgX1 antag: antagonists of human MrgX1 receptor, primary screen, HEK293 cells, Fluo-4 calcium flux | BAM8-22 antagonism; active compounds read low | 310,000 compounds, 1.3% hits | B-score at 10 µM | Mas-related G-protein coupled receptor member X1 (Homo sapiens), Q96LB2;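 active means calcium-response B-score plate-corrected more than 3 library SD below zero, starting fluorescence within 5 deviations, no agonist response on first addition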;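 further: peak minus trough fluorescence over baseline after final BAM8-22 challenge near maximal dose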
MrgX1 allo act: positive allosteric modulators of MrgX1, primary screen, HEK293 cells, Fluo-4 calcium flux | Mas-related G-protein coupled receptor member X1 (Homo sapiens), Q96LB2 | FDSS; active compounds read high | B-score at 10 µM | 310,000 compounds, 0.63% hits;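 active means plate-corrected calcium response at least 3 library SD above typical, normal starting fluorescence, not activating the receptor alone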;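 further: compound read alongside a low EC10 to EC30 dose of BAM8-22 agonist; peak minus trough fluorescence over baseline measured at the second addition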
MrgX1 ant reconf: MrgX1 receptor antagonists, duplicate retest, confirmation, HEK293 cells, Fluo-4 calcium flux; BAM8-22 calcium flux; active compounds read low; 2,300 compounds, 19% hits; shares compounds with MrgX1 antag; remaining BAM8-22 calcium response % of control (active compounds read low), % at 10 µM;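 active means remaining agonist calcium response no higher than 100% minus 3 SD of agonist-only control wells, with starting fluorescence near control levels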;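 further: agonist BAM8-22 given at a near maximal EC90 to ECmax level; peak minus minimum fluorescence divided by baseline after agonist addition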
HEK293 Ca flux: nonspecific calcium signal in parental HEK293, confirmation, counter-screen for MrgX1 antagonist project, parental HEK293 cells, Fluo-4 calcium flux; Fluo-4 calcium fluorescence, FDSS; shares compounds with MrgX1 antag; AID 624111, 2012; 4,000 compounds, 2% hits; fluorescence ratio F(max-min)/F0 at 10 µM;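 active means duplicate-averaged calcium fluorescence ratio at least three times the standard deviation of buffer wells, a nonspecific response in parental cells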
HEK293 Ca counter: calcium response in parental HEK293 cells, primary screen, counter-screen for MrgX1 allosteric activator project, cell-based, Fluo-4 calcium flux, duplicate | shares compounds with MrgX1 antag | Fluo-4 fluorescence ratio; active compounds read high | fluorescence ratio F(max-min)/F0 at 10 µM | 4,000 compounds, 0.4% hits | AID 624114, 2012;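 active means calcium fluorescence ratio, averaged over duplicates, at least 3 SD of the buffer-well ratio, meaning a nonspecific response in receptor-free cells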;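 further: untransfected parental HEK293 lacking MrgX1 used as counterscreen for MrgX1 allosteric activators; fluorescence change taken during the second addition on a kinetic imager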
HEK293 Ca cntr2: calcium response in parental HEK293 cells, primary screen, counter-screen for MrgX1 agonist project, cell-based, Fluo-4 calcium flux, duplicate, agonist mode; shares compounds with MrgX1 antag; Fluo-4 calcium fluorescence (FDSS); active compounds read high; fluorescence ratio F(max-min)/F0 at 10 µM; 4,000 compounds, 8.7% hits; AID 624115, 2012;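 active means calcium fluorescence ratio at least three times the spread of buffer wells, meaning a non-specific response in parental cells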
The depositor's hits bear a star. Sampled rows, rich in hits. Any-hit rate of the full collection: about 3.5%.

Nc1nonc1-c1nc2ccccc2n1CC(=O)N1CCCCC1 was read as RGS4 pot inactive, RGS4 inh inactive, MrgX1 agonist inactive, MrgX1 antag -5.4*, MrgX1 allo act inactive, MrgX1 ant reconf inactive, HEK293 Ca flux inactive, HEK293 Ca counter inactive and HEK293 Ca cntr2 inactive.
For CCCCN(C(=O)c1cccc(S(=O)(=O)N2CCN(C)CC2)c1)c1c(N)n(CCC)c(=O)[nH]c1=O the results were RGS4 pot inactive, RGS4 inh inactive, MrgX1 agonist inactive, MrgX1 antag -15*, MrgX1 allo act inactive, MrgX1 ant reconf inactive, HEK293 Ca flux inactive, HEK293 Ca counter inactive and HEK293 Ca cntr2 inactive.
For CC1=C(C(=O)OCC(C)C)C(c2cccs2)NC(=S)N1 (stereo not drawn) the results were RGS4 pot inactive, RGS4 inh inactive, MrgX1 agonist inactive, MrgX1 antag inactive and MrgX1 allo act inactive.
Screening COc1ccc2[nH]cc(CCNC(C)=O)c2c1 returned RGS4 pot inactive, RGS4 inh inactive, MrgX1 agonist inactive, MrgX1 antag inactive and MrgX1 allo act inactive.
Screening Cc1ccc(NC(=O)Nc2ccc(F)cc2)cc1Cl returned RGS4 pot inactive, RGS4 inh inactive, MrgX1 agonist inactive, MrgX1 antag -6.1*, MrgX1 allo act inactive, MrgX1 ant reconf 71%*, HEK293 Ca flux inactive, HEK293 Ca counter inactive and HEK293 Ca cntr2 inactive.
`CCCSc1nnc(CSc2ncccn2)n1C` gave RGS4 pot inactive, RGS4 inh inactive, MrgX1 agonist inactive, MrgX1 antag inactive and MrgX1 allo act inactive.
COc1ccc(S(=O)(=O)NCC(=O)N(CC(=O)NCc2ccco2)C2CCCC2)cc1 was read as RGS4 pot inactive, RGS4 inh inactive, MrgX1 agonist inactive, MrgX1 antag inactive and MrgX1 allo act inactive.
Screening Cc1cc(F)ccc1NC(=O)c1cc(S(=O)(=O)N2CCc3ccccc32)cn1C returned RGS4 pot inactive, RGS4 inh inactive, MrgX1 agonist inactive, MrgX1 antag -5.3*, MrgX1 allo act inactive, MrgX1 ant reconf inactive, HEK293 Ca flux inactive, HEK293 Ca counter inactive and HEK293 Ca cntr2 inactive.
Screening N#Cc1cc2ccccc2nc1SCc1ccccn1 returned RGS4 pot inactive, RGS4 inh inactive, MrgX1 agonist inactive, MrgX1 antag inactive and MrgX1 allo act inactive.
For COc1ccc2c(c1)CCCN2S(=O)(=O)c1ccc(Cl)cc1 the results were RGS4 pot inactive, RGS4 inh inactive, MrgX1 agonist inactive, MrgX1 antag inactive and MrgX1 allo act inactive.
`Cc1cccc(N(CC(=O)NC2CCCCC2)C(=O)CCCC(=O)Nc2ccccn2)c1C` gave RGS4 pot inactive, RGS4 inh inactive, MrgX1 agonist inactive, MrgX1 antag inactive and MrgX1 allo act inactive.
For Cn1c(CNc2ccccc2)nc2ccccc21 the results were RGS4 pot inactive, RGS4 inh inactive, MrgX1 agonist inactive, MrgX1 antag -6.9*, MrgX1 allo act inactive, MrgX1 ant reconf 85%*, HEK293 Ca flux inactive, HEK293 Ca counter inactive and HEK293 Ca cntr2 inactive.
For Cc1ccc(NC(=O)CC2=NC(=O)C(CC(=O)Nc3ccccc3F)S2)cc1 (stereo not drawn) the results were RGS4 pot inactive, RGS4 inh inactive, MrgX1 agonist inactive, MrgX1 antag -4.9*, MrgX1 allo act inactive, MrgX1 ant reconf inactive, HEK293 Ca flux inactive, HEK293 Ca counter inactive and HEK293 Ca cntr2 inactive.
Cc1ccc(C(=O)O)cc1NCc1ccncc1 was read as RGS4 pot inactive, RGS4 inh inactive, MrgX1 agonist inactive, MrgX1 antag inactive and MrgX1 allo act inactive.
For COc1cccc(CN2CCC(C(=O)N3CCN(c4ccccc4F)CC3)CC2)c1OC the results were RGS4 pot inactive, RGS4 inh inactive, MrgX1 agonist inactive, MrgX1 antag -9.2*, MrgX1 allo act inactive, MrgX1 ant reconf inactive, HEK293 Ca flux inactive, HEK293 Ca counter inactive and HEK293 Ca cntr2 inactive.
Screening CCO[C@H]1OC(C(=O)N2CCCCCCC2)=C[C@@H](c2ccccc2)[C@@H]1CCCO returned RGS4 pot inactive, RGS4 inh inactive, MrgX1 agonist inactive, MrgX1 antag inactive and MrgX1 allo act inactive.
For O=C(Nc1cccc(Br)c1)c1ccc(Cl)c(S(=O)(=O)N2CCOCC2)c1 the results were RGS4 pot inactive, RGS4 inh inactive, MrgX1 agonist inactive, MrgX1 antag -4.7*, MrgX1 allo act inactive, MrgX1 ant reconf 80%*, HEK293 Ca flux inactive, HEK293 Ca counter inactive and HEK293 Ca cntr2 inactive.
`CC1CN(c2cc(-c3ccccc3)c3ccccc3n2)CC(C)O1` (stereo not drawn) gave RGS4 pot inactive, RGS4 inh inactive, MrgX1 agonist inactive, MrgX1 antag inactive and MrgX1 allo act inactive.
`COc1ccccc1C(=O)Nc1cccc2nc(C)ccc12` gave RGS4 pot inactive, RGS4 inh inactive, MrgX1 agonist inactive, MrgX1 antag inactive and MrgX1 allo act inactive.
For OCCC1CN(C2CCC2)CCN1Cc1ccc(F)c(F)c1 (stereo not drawn) the results were RGS4 pot inactive, RGS4 inh inactive, MrgX1 agonist inactive, MrgX1 antag inactive and MrgX1 allo act inactive.
Screening Cc1cc(C)n(-c2ccc(C(=O)O)cc2)n1 returned RGS4 pot inactive, RGS4 inh inactive, MrgX1 agonist inactive, MrgX1 antag inactive and MrgX1 allo act inactive.
